How the values were obtained:
Homo sapiens = organism: Homo sapiens; test: Prothrombin time activity, concentration required to double the time of clot formation in the prothrombin time assay; assay type: functional
Outline: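 Prothrombin time clotting assay run as described in a cited reference. The value is the compound concentration (μM) that doubles the time to clot formation. It is the mean of at least three separate experiments, with standard deviation under 20%.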

[1] = biological target: Coagulation factor X (Homo sapiens) (UniProt P00742); test: Binding affinity for human Coagulation factor X
Outline: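 Apparent association constant with human factor Xa, determined by the method the paper cites. Each value is the mean of at least three separate experiments, with standard deviation under 20%.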

[2] = biological target: Vitamin K-dependent protein C (Homo sapiens) (UniProt P04070); test: Measured for apparent association constant (binding affinity) for activated protein C
[3] = biological target: Coagulation factor XI (Homo sapiens) (UniProt P03951); test: Measured for apparent association constant (binding affinity) for Coagulation factor XI
[4] = biological target: T1, Serine protease 1 (Bos taurus) (UniProt P00760); test: Measured for apparent association constant (binding affinity) for trypsin (bovine)
T1 sequence (whole entry): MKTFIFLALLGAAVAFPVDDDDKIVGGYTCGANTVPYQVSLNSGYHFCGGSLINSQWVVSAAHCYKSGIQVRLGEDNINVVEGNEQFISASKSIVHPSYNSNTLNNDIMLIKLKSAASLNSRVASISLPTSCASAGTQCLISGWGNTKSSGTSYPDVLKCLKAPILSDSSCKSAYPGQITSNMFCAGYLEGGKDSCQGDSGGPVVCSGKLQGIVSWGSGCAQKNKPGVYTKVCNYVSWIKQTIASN

[5] = Measured for apparent association constant (binding affinity) for Factor IIa
[6] = biological target: Plasminogen (Homo sapiens) (UniProt P00747); test: Measured for apparent association constant (binding affinity) for plasmin
[7] = biological target: Urokinase-type plasminogen activator (Homo sapiens) (UniProt P00749); test: Measured for apparent association constant (binding affinity) for Urokinase-type plasminogen activator
[8] = biological target: Tissue-type plasminogen activator (Homo sapiens) (UniProt P00750); test: Measured for apparent association constant (binding affinity) for Tissue type plasminogen activator
[9] = biological target: T2, Coagulation factor XII (Homo sapiens) (UniProt P00748); test: Measured for apparent association constant (binding affinity) for Coagulation factor XII
T2 sequence (whole entry): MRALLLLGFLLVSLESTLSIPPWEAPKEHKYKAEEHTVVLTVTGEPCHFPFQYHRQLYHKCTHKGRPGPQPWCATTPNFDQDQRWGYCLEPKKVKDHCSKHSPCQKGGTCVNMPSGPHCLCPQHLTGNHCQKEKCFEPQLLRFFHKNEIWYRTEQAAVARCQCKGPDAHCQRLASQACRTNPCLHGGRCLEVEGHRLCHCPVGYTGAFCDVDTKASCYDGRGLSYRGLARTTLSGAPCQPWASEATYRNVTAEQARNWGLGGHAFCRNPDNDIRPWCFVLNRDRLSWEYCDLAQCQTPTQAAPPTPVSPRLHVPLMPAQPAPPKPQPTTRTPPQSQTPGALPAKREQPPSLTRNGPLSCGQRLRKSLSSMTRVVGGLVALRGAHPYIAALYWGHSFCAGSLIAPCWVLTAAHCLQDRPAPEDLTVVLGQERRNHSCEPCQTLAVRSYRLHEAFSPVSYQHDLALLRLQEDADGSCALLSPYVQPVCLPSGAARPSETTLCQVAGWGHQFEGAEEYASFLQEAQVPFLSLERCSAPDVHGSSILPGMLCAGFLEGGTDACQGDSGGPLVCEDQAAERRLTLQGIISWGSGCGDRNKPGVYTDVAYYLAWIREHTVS

[10] = biological target: Prothrombin (Homo sapiens) (UniProt P00734); test: Measured for apparent association constant (binding affinity) for Coagulation factor II

Coagulation factor X (Homo sapiens), sequence (P00742 41-179 limits assumed): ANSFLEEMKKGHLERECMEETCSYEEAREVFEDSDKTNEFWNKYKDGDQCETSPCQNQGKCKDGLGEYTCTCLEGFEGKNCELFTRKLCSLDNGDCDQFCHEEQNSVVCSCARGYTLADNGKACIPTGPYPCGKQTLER
Coagulation factor X (Homo sapiens), sequence (P00742 235-488 limits assumed): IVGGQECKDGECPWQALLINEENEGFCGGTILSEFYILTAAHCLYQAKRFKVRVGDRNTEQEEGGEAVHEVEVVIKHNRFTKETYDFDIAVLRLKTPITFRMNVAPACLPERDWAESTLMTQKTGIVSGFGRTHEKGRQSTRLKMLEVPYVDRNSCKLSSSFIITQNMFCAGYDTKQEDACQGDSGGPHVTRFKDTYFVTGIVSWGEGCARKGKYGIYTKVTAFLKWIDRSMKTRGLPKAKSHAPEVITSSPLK
Coagulation factor XI (Homo sapiens), sequence (P03951 19-387 limits assumed): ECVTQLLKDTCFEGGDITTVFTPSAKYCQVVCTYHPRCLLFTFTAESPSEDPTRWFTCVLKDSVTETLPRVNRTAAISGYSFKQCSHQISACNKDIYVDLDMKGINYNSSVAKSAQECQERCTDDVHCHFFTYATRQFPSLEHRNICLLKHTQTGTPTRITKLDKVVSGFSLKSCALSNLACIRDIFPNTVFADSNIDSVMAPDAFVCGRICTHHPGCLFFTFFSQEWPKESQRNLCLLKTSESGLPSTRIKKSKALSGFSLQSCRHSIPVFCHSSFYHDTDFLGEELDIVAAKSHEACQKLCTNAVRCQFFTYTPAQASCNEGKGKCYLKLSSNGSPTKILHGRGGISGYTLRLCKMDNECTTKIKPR
Coagulation factor XI (Homo sapiens), sequence (P03951 388-625 limits assumed): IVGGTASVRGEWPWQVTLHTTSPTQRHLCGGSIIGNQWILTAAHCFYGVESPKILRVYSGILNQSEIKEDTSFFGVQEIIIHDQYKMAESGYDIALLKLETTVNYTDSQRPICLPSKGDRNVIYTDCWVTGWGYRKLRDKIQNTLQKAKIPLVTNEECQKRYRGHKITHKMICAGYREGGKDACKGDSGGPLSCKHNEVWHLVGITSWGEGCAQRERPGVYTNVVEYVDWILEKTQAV
Plasminogen (Homo sapiens), sequence (P00747 whole entry, looked up): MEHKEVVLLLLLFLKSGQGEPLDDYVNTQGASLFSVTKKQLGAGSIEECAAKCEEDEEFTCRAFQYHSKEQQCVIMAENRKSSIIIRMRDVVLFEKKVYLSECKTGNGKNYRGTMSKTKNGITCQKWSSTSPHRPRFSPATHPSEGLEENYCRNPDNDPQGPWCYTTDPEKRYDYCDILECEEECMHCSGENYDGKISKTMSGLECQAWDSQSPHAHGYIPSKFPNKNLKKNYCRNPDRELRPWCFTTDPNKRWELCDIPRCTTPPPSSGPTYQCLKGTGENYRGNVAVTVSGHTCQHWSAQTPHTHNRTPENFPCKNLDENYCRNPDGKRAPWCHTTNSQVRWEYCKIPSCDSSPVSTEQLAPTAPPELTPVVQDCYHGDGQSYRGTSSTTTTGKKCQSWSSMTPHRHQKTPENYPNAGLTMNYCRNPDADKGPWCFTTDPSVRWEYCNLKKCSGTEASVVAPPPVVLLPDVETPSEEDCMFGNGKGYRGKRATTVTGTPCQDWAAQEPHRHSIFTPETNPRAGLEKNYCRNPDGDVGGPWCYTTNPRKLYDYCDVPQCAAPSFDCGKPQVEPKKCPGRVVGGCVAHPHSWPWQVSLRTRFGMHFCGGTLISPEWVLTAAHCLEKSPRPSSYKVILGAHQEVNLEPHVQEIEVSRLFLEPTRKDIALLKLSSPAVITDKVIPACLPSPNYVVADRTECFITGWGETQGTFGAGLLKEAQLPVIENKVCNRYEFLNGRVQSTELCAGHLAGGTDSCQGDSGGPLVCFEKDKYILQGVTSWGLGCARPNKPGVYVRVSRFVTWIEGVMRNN
Vitamin K-dependent protein C (Homo sapiens), sequence (P04070 43-197 limits assumed): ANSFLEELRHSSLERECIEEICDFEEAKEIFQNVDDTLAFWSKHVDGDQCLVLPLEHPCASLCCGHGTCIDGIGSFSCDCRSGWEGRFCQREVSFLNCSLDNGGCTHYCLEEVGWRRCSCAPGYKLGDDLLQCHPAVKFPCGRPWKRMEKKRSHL
Vitamin K-dependent protein C (Homo sapiens), sequence (P04070 212-461 limits assumed): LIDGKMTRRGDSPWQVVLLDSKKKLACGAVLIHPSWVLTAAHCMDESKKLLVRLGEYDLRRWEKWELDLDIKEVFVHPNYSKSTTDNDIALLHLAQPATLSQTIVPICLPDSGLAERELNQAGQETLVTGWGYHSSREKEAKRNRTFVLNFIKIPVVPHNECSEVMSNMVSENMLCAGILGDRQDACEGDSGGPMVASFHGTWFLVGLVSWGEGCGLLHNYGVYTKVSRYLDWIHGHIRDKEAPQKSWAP
Tissue-type plasminogen activator (Homo sapiens), sequence (P00750 36-562 limits assumed): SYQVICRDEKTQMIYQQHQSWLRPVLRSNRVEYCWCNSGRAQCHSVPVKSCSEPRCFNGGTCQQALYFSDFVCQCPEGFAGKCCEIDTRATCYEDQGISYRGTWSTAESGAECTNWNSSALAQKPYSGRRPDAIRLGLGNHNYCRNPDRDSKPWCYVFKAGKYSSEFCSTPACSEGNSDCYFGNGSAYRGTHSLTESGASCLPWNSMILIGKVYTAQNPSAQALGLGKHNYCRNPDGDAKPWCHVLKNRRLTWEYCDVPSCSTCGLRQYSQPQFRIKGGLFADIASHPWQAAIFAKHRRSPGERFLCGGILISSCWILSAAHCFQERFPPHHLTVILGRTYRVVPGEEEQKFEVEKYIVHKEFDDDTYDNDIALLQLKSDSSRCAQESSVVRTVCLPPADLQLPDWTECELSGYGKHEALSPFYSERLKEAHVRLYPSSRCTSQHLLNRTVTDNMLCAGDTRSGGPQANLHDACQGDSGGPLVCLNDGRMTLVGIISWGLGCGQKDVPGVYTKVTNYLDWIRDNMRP

| K ass [1] | SMILES | PT (Homo sapiens) [µM] | further results |
| --- | --- | --- | --- |
| 2.3e+06 l M-1 | COc1ccc(C(=O)Nc2ccccc2NC(=O)C2CCN(c3ccncc3)CC2)cc1 | 9.7 | – |
| 40000 l M-1 | CC(C)(C)c1ccc(C(=O)Nc2ccccc2NC(=O)NCC2CCN(c3ccncc3)CC2)cc1 | – | – |
| 2e+07 l M-1 | COc1ccc(C(=O)Nc2ccccc2NC(=O)OCC2CCN(c3ccncc3)CC2)cc1 | 1.9 | – |
| 6.2e+07 l M-1 | COc1ccc(C(=O)Nc2ccccc2NC(=O)NCC2CCN(c3ccncc3)CC2)cc1 | 0.96 | K ass [2]: < 10000 l M-1; K ass [3]: < 10000 l M-1; K ass [4]: < 10000 l M-1; K ass [5]: < 10000 l M-1; K ass [6]: < 10000 l M-1; K ass [7]: < 10000 l M-1; K ass [8]: < 10000 l M-1; K ass [9]: < 10000 l M-1 |
| 1.7e+07 l M-1 | COc1ccc(C(=O)Nc2ccccc2NC(=O)OC2CCN(c3ccncc3)CC2)cc1 | 2.6 | – |
| 6.6e+06 l M-1 | COc1ccc(C(=O)Nc2ccc(O)cc2NC(=O)c2ccc(C(C)(C)C)cc2)cc1 | > 50 | – |
| 5.9e+06 l M-1 | O=C(NCC1CCN(c2ccncc2)CC1)Nc1ccccc1NC(=O)c1ccccc1 | 6.2 | – |
| 1e+08 l M-1 | O=C(NCC1CCN(c2ccncc2)CC1)Nc1ccccc1NC(=O)c1ccc(Cl)cc1 | 0.58 | K ass [2]: < 10000 l M-1; K ass [3]: < 10000 l M-1; K ass [4]: < 10000 l M-1; K ass [10]: 60000 l M-1; K ass [6]: 90000 l M-1; K ass [7]: < 10000 l M-1; K ass [9]: < 10000 l M-1 |
| 1.5e+07 l M-1 | CCOc1ccc(C(=O)Nc2ccccc2NC(=O)NCC2CCN(c3ccncc3)CC2)cc1 | 2.6 | – |
| 9.2e+06 l M-1 | COc1ccc(C(=O)Nc2ccccc2NC(=O)c2ccc(-c3ccncc3)cc2)cc1 | 9.5 | – |
| 1.2e+07 l M-1 | COc1ccc(C(=O)Nc2ccccc2NC(=O)NC2CCN(c3ccncc3)CC2)cc1 | 2.4 | – |
| 4.7e+08 l M-1 | CC(C)(C)c1ccc(C(=O)Nc2cc(C(=O)O)ccc2NC(=O)c2cccc(C(=N)N)c2)cc1 | 0.83 | – |
| 2.5e+06 l M-1 | COc1ccc(C(=O)Nc2ccccc2NC(=O)OCCC2CCN(c3ccncc3)CC2)cc1 | > 15 | – |
